Laboratory results: ChEMBL document CHEMBL1121751, “Inhibition of thymidylate synthetase by 5-alkynyl-2'-deoxyuridylates” (J Med Chem, 1981)
Calls of active or inactive are those of the source. No cut-off for these calls is given here.

Key:
[1] = Compound was tested for cytotoxicity towards (Wild-type and TK-) S49 cells at 0.1 mM; Not cytotoxic; assay type: cell-based; conditions: mouse, s49, 100 µM
[2] = Effective concentration to inhibit the growth of Wild-type S49 cells; assay type: functional, cell-based; conditions: Mus musculus
In short: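 Growth-inhibition assay run by a previously reported procedure on wild-type S49 cells, with a thymidine kinase-deficient S49/TK⁻ line tested alongside. The 5-alkynyl-2'-deoxyuridine nucleosides were tested up to 0.1 mM. EC₅₀ is the concentration giving half-maximal growth inhibition.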

Mus musculus = organism: Mus musculus; assay: Effect on mutant line lacking dThd kinase (S49/TK at 0.1 mM; No effect; assay type: functional
Thymidylate synthase = target: T1, Thymidylate synthase (Lactobacillus casei, UniProt P00469); assay: The compound was evaluated for the inhibition of dTMP synthetase from Lactobacillus casei; design: species or system Lacticaseibacillus casei
T1 sequence (P00469 whole entry): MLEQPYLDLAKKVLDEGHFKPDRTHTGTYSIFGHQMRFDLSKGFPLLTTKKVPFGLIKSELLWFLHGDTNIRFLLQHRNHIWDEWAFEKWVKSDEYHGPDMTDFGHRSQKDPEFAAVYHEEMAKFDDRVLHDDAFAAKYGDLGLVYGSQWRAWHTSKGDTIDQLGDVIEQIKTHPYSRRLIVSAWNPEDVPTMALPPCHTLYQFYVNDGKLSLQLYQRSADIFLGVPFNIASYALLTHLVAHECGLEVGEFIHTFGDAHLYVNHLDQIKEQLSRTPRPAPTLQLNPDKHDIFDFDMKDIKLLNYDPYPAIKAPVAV
In short: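 dTMP synthetase came from a methotrexate-resistant strain of Lactobacillus casei and was purified. Activity was measured by a reported procedure in standard assay buffer. For time-dependent inactivation, enzyme was preincubated with nucleotide, with or without 0.1 mM CH₂-H₄folate, for up to 2 h. Aliquots were then diluted 10-fold into buffer containing 0.84 mM dUMP and 0.1 mM CH₂-H₄folate, and initial velocity was recorded.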

[3] = Compound was tested for cytotoxicity against Wild-type S49 cells; assay type: functional, cell-based; conditions: Mus musculus

## O=c1[nH]c(=O)n([C@H]2C[C@H](O)[C@@H](CO)O2)cc1C#CCO
[1]
  Cytotoxicity: Non-toxic

## C#Cc1cn([C@H]2C[C@H](O)[C@@H](CO)O2)c(=O)[nH]c1=O
[2]
  EC50: 120 nM
Mus musculus
  Effect: inactive

## O=c1[nH]c(=O)n([C@H]2C[C@H](O)[C@@H](COP(=O)(O)O)O2)cc1C#CCCO
Thymidylate synthase
  Ki: 1900 nM

## CCCCC#Cc1cn([C@H]2C[C@H](O)[C@@H](CO)O2)c(=O)[nH]c1=O
[1]
  Cytotoxicity: Non-toxic

## O=c1[nH]c(=O)n([C@H]2C[C@H](O)[C@@H](COP(=O)(O)O)O2)cc1Cl
Thymidylate synthase
  Ki: 200 nM

## O=c1[nH]c(=O)n([C@H]2C[C@H](O)[C@@H](COP(=O)(O)O)O2)cc1C#CCO
Thymidylate synthase
  Ki: 3000 nM

## C#Cc1cn([C@H]2C[C@H](O)[C@@H](COP(=O)(O)O)O2)c(=O)[nH]c1=O
Thymidylate synthase
  Ki: 100 nM

## O=c1[nH]c(=O)n([C@H]2C[C@H](O)[C@@H](CO)O2)cc1C#Cc1ccccc1
[1]
  Cytotoxicity: Non-toxic

## O=c1[nH]c(=O)n([C@H]2C[C@H](O)[C@@H](CO)O2)cc1C#CCCO
[3]
  EC50: 70000 nM
Mus musculus
  Effect: inactive

## O=c1[nH]c(=O)n([C@H]2C[C@H](O)[C@@H](COP(=O)(O)O)O2)cc1C#Cc1ccccc1
Thymidylate synthase
  Ki: 2000 nM

## CCCCC#Cc1cn([C@H]2C[C@H](O)[C@@H](COP(=O)(O)O)O2)c(=O)[nH]c1=O
Thymidylate synthase
  Ki: 2600 nM
